SKN-1 inh: blocks SKN-1 activity in C. elegans; hit rate 0.49% among 360,000; inhibition, % at 21.8 µM; AID 624304; C. elegans VP596 Pgst-4::GFP/RFP ratio, acrylamide-induced, 24 h;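 active = interference check ratio from 0.5 to 1.5 plus GFP to RFP signal ratio inhibition reaching or exceeding a fixed threshold, cut at about 30% in these data, passing the limit was not always enough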
GRIN3A LBD mod: modulators (binders) of human NR3A ligand-binding domain | NR3A LBD differential scanning fluorimetry, Tm shift; 0% = protein alone, 100% = glycine-bound protein | Tm shift relative to glycine control, % at 25 µM | hit rate 2.5% among 340,000 | AID 1259313;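 active = melting temperature shift of at least 10% of the positive control shift, at one fixed dose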
MT1-MMP act inh: MT1-MMP (human) activation inhibition | P50281 | HT1080 RFP-PRO-GFP cells, GFP/RFP ratio fluorescence, overnight; percent of plate control window, DMSO zero | GFP/RFP ratio change, % at 20 µM | hit rate 0.061% among 360,000 | AID 651647;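 active = GFP/RFP ratio change of at least 30% with cell ATP level not reduced by more than half and red fluorescence within 50% of control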
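Read-out: GFP/RFP fluorescence ratio; Test system: RFP-PRO-GFP reporter HT1080 cells; Compound dosing: single-point 20 µM compound, 1% DMSO; Times: overnight compound exposure at 37 °C.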
ADAM17 inh: inhibits human ADAM17; P78536; recombinant ADAM17, EDANS/DABCYL FRET peptide cleavage; inhibition, % at 6.95 µM; hit rate 0.83% among 370,000;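 active = inhibition above the mean of compounds lying between control limits plus 3 SD, set per campaign, cut at about 8.5% in these data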
Target sequence (P78536 215-824 limits assumed): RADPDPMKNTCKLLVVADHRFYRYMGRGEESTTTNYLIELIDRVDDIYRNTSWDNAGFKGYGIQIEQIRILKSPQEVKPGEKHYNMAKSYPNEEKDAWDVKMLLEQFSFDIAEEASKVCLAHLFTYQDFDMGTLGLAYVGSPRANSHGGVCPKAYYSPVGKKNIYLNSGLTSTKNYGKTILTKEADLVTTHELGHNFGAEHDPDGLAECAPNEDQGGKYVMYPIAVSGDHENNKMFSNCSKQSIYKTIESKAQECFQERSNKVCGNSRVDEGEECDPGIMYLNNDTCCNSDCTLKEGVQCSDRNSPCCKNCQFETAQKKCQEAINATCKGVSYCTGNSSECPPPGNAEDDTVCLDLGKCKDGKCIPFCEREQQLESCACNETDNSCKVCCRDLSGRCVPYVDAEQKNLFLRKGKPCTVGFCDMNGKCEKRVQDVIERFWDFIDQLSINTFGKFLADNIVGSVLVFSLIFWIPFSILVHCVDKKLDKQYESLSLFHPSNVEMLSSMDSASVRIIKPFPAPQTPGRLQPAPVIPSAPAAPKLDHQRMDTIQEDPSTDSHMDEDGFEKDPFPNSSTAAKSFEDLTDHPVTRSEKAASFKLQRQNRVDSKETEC
MPTP inh: permeability transition pore inhibition | hit rate 1.4% among 360,000 | isolated mouse mitochondria, Ca2+ swelling absorbance, 30 min | inhibition, % at 10 µM;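 active = inhibition of 50% or more, scaled per plate between neutral and stimulator controls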
ADAM10 inh: ADAM10 inhibition, QFRET primary screen; O14672; recombinant ADAM10, EDANS/DABCYL FRET peptide cleavage, 3 h; inhibition, % at 7 µM; hit rate 0.62% among 370,000; AID 720582;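 active = inhibition above a per-campaign cutoff equal to the mean of compounds falling between control-based bounds plus 3 SD, cut at about 20% in these data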
Large screens that a line does not name were inactive. This is a sample that favours compounds with a hit; in the whole collection about 4.7% have one here.

CCc1ccc2[nH]c3nc(N/N=C/c4cccc(O)c4)nnc3c2c1	GRIN3A LBD mod 18
Cc1nc(-c2ccccc2)sc1C(=O)CSc1ccc(Br)cc1	none
O=C(Nc1ccccc1C(=O)O)c1cccc(S(=O)(=O)Nc2ccc(Br)cc2)c1	GRIN3A LBD mod 12
COc1ccc(Cl)cc1S(=O)(=O)N1CCN(c2ccc(F)cc2)CC1	none
O=C(NCc1ccccc1)c1ccc2nc(N3CCOCC3)sc2c1	none
COc1ccc(C(=O)Oc2ccc3ccc(=O)oc3c2)cc1OC	none
Cc1cccc(Nc2ccccc2C(=O)O)c1C	GRIN3A LBD mod 14
CS(=O)(=O)N(CCc1ccccc1)CC(=O)NCc1ccccc1	GRIN3A LBD mod 36.1
N#Cc1ccc(NC(=O)Nc2ccc(Oc3ccc(NC(=O)Nc4ccc(C#N)cc4)cc3)cc2)cc1	GRIN3A LBD mod 32
COc1ccc(OC)c2[nH]c(=O)c(CCNC(=O)c3ccc(Br)o3)cc12	none
COC(=O)/C(=C\c1ccc(O)cc1)c1nc2ccccc2[nH]1	none
O=[N+]([O-])c1cccc(-c2cc(-c3cc(Br)ccc3O)[nH]n2)c1	GRIN3A LBD mod 13
COC(=O)c1ccc(COC(=O)c2ccc(N(C)C)cc2)cc1	none
Clc1ncc(CSc2ccccc2)s1	SKN-1 inh 39
COc1cc(C=NCc2ccccc2)ccc1O	none (no result: GRIN3A LBD mod)
CCOC(=O)c1c(NC2OC(=O)c3c2ccc(OC)c3OC)sc(C(=O)OC(C)(C)C)c1C (stereo not drawn)	GRIN3A LBD mod 18
CCn1c(SCC(=O)OCc2ccccc2)nc2c1c(=O)n(C)c(=O)n2C	none
C=C(C)C(=O)Nc1cccc(C2=NOC3(C2)C[C@@H](C(N)=O)N(C(=O)c2ccc(OC)cc2)C3)c1 (stereo partly drawn)	none (no result: ADAM17 inh, ADAM10 inh)
COc1ccc(OC)c(NC(=O)C23CCC(C)(C(=O)C2)C3(C)C)c1 (stereo not drawn)	GRIN3A LBD mod 11
O=C(NCCc1ccccc1F)c1ccc(Sc2ccccc2Cl)c([N+](=O)[O-])c1	none (no result: SKN-1 inh, GRIN3A LBD mod, MT1-MMP act inh, MPTP inh)
CC(C)=CCC12Oc3cc(O)ccc3C1(O)Oc1cc3c(c(O)c1C2=O)C=CC(C)(C)O3 (stereo not drawn)	GRIN3A LBD mod 12 (no result: SKN-1 inh, MT1-MMP act inh, ADAM17 inh, MPTP inh, ADAM10 inh)
Cc1ccc(C(C)NC(=O)C2CCCO2)cc1C (stereo not drawn)	none
Cc1cc(C)cc(Oc2cc(NC(=O)c3cn(C)nc3C)cc([N+](=O)[O-])c2)c1	GRIN3A LBD mod 13
COc1ccc2[nH]c(=O)c(CNc3cc(C)ccc3C)cc2c1	none
Clc1ccc(-c2c[nH]c3ccccc23)nn1	GRIN3A LBD mod 18.1
CC(C)OCCCn1c(=S)[nH]c2cc3c(cc2c1=O)OCO3	SKN-1 inh 39
Cc1nc(-c2ccccc2)nc2[nH]ccc(=O)c12	GRIN3A LBD mod 10
Cc1cccc(Nc2ncccc2C(=O)O)c1C	none
COc1ccc(C(C)C)cc1S(=O)(=O)N1CC(C)OC(C)C1 (stereo not drawn)	none
CC(=O)NC1=C(NC2CCS(=O)(=O)C2)C(=O)c2ccccc2C1=O (stereo not drawn)	GRIN3A LBD mod 13
CC(=O)NC(NC(=S)Nc1ccccc1Br)C(Cl)(Cl)Cl (stereo not drawn)	none
Cc1ccc(C)c(S(=O)(=O)c2c(N)n(/N=C/c3ccco3)c3nc4ccccc4nc23)c1	GRIN3A LBD mod 36
NC(=O)C1CCN(C(=O)C(Cc2ccccc2)NC(=O)c2ccccc2)CC1 (stereo not drawn)	none
COc1ccc(C(=O)NC(=S)NNC(=O)c2ccc3ccccc3n2)cc1	GRIN3A LBD mod 10.9
Cc1ccc(NC(=O)CSc2nc(N)cc(=O)[nH]2)cc1S(=O)(=O)N1CCCCCC1	SKN-1 inh 53
O=C(CN1C(=O)NC(Cc2c[nH]c3ccccc23)C1=O)NCCc1ccccc1 (stereo not drawn)	none
CCN(CC)CCNc1ccnc2cc(Cl)ccc12	none
COC(=O)c1cc(NC(=O)c2ccc(F)cc2)cc(C(=O)OC)c1	none
CC(=O)Nc1ccc(-c2nc3ccc(NC(C)=O)cc3o2)cc1	GRIN3A LBD mod 11
COc1cccc(Nc2c(Nc3cccc(OC)c3)c(=O)c2=O)c1	none
COc1cccc(Nc2nc(-c3cccc(N4C(=O)c5ccccc5C4=O)c3)cs2)c1	GRIN3A LBD mod 33.2
